Only a selection was taken, and hits are over-represented in it overall.
Lmaj promast: inhibitors of Leishmania major promastigote growth; Leishmania major promastigotes, resazurin fluorescence viability; inhibition, % at 10 µM; hit rate 9% among 200,000; AID 1063;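 note: promastigotes grown with compound for 44 hours at 28 °C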
Diaph inh CS: counter-screen for diaphorase-based assays: diaphorase inhibitors and chemical oxidizers | diaphorase resazurin-to-resorufin fluorescence, NADH, 16 min; bacterial (C. kluyveri) enzyme, not human | hit rate 0.69% among 190,000 | AID 1217 | inhibition, % at 20 µM;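 active = primary screen inhibition at 20 µM above a set limit, cut at about 50% in these data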;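 note: plate controls were DMSO with full reaction for no effect and wells lacking NADH for full effect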
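Assay system: diaphorase enzyme from Clostridium kluyveri; Input: enzyme working solution with 0.14 U/mL diaphorase; Timing: 16 min at room temperature; Technique: resorufin fluorescence, excitation 544 nm, emission 590 nm; Benchmarks: positive control minus NADH, DMSO neutral control.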
G6PDH counter: counter-screen for G6PDH assay hits: L. mesenteroides G6PDH inhibition | inhibition, % at 5 µM | hit rate 0.12% among 200,000 | AID 1020 | Purified L. mesenteroides G6PDH, diaphorase/resazurin coupled fluorescence, 45 min
PfGluPho inh: PfG6PD (Plasmodium falciparum) enzyme inhibition; PfGluPho enzyme, NADPH resazurin-diaphorase fluorescence; inhibition, % at 20 µM; hit rate 0.78% among 350,000;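 active = inhibition reaching at least a set limit at 20 µM in the primary screen, cut at about 59% in these data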;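 note: 0% = DMSO wells with substrate and 100% = DMSO wells lacking glucose-6-phosphate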
DTT redox prof: compounds producing H2O2 with reducing agent – biochemical, NIH compound library profiling, artefact control for MLSCN library redox annotation, primary screen. hit rate 0.03% among 200,000. activation, % at 10 µM. DTT-dependent redox cycling H2O2, phenol red/HRP absorbance; 100% = 100 µM peroxide control, 0% = buffer;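 active = activation of at least 50% relative to the plate's high and low controls in the primary single-dose screen; inactive = activation below 50%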;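 note: compound incubated with DTT at 0.8 mM final as the reducing agent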
Diaphorase act: diaphorase activation or chemical reduction counter-screen | hit rate 0.005% among 190,000 | Diaphorase/resazurin coupled assay, resorufin fluorescence, 16 min; hits give high values; 1 = vehicle wells, 0 = NADH-free wells | activation factor at 20 µM;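 active = diaphorase activity raised at least twofold by the compound at 20 µM; inactive = activation factor below 2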
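Assay system: bacterial diaphorase enzyme (C. kluyveri) / Input: enzyme 0.07 U/mL final / Medium: 50 mM HEPES pH 7.4 with 4.542 mM MgCl2, 0.005% Tween 20 / Doses: single compound dose of 20 µM, 1% DMSO final / Incubation: 16 min enzyme reaction, ambient temperature / Signal: fluorescence, excitation 544 nm and emission 590 nm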
PfGluPho conf: PfG6PD inhibition, single-dose confirmed. shares compounds with PfGluPho inh. recombinant PfGluPho, NADPH-diaphorase-resazurin fluorescence. inhibition, % at 20 µM. hit rate 34% among 2,400;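 active = inhibition of at least 50% at 20 µM in any single replicate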;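 note: 0% = DMSO with substrate and 100% = DMSO lacking glucose-6-phosphate substrate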
Diaph ctr 10uM: inhibits diaphorase or oxidizes, flagging false PfG6PD hits; shares compounds with PfGluPho inh; diaphorase-coupled resazurin reduction, fluorescence, NADPH 10 uM; inhibition, % at 20 µM; hit rate 39% among 820; AID 504862;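 active = average inhibition reaching 50% or more with the compound at 20 µM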;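 note: resorufin red fluorescence formed as diaphorase reduces resazurin using NADPH; 0% = DMSO with enzyme and 100% = DMSO without enzyme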
Diaphorase 30uM: diaphorase inhibition or oxidation at 30 uM NADPH; shares compounds with PfGluPho inh; AID 504863; inhibition, % at 20 µM; hit rate 29% among 820; Diaphorase/resazurin coupled assay, resorufin fluorescence;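 active = inhibition averaging 50% or more, tested at 20 µM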;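 note: 0% = DMSO with enzyme and 100% = DMSO wells lacking diaphorase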
Starred values were filed as active, the others as inactive; . = no result given; ! = a repeat was not active. Cut-off read from the data, not from the text of the source, unless noted: active = inhibition above about 50%; inactive = the rest.

SMILES	Lmaj promast	Diaph inh CS	G6PDH counter	PfGluPho inh	DTT redox prof	Diaphorase act	PfGluPho conf	others
COc1ccc(CCN2C(=O)CC(NNC(=O)c3ccc(F)cc3)C2=O)cc1OC (stereo not given)	3	9	-2	-3	0	0.9	.
CCOC(=O)C1=C(Nc2ccc(OC)cc2)C(N)=NC1=N	.	.	.	8	.	.	.
Cc1cc(C)cc(NC(=O)C(Nc2ccccc2)c2ccccc2)c1 (stereo not given)	28	21	-19	10	0	0.8	.
CCOc1ccc2c(c1)C(=O)C(=O)N2CC1COc2ccccc2O1 (stereo not given)	.	.	.	63*	.	.	11
COC(=O)c1sccc1NC(=O)Nc1ccccc1OC	.	.	.	48	.	.	.
Oc1ccc(N2CCN(Cc3ccc(OCCCN4CCCCC4)cc3)CC2)cc1	48	-10	10	75*	0	1.1	18
Cc1[nH]n(-c2ccccc2)c(=S)c1C=NCCCN=Cc1c(C)[nH]n(-c2ccccc2)c1=S	-2	13	6	62*	0	0.9	27
CCc1nnc(N/N=C/c2ccc(-c3ccc([N+](=O)[O-])cc3)o2)n1N	9	-20	-2	69*	-1	1.2	27
C=C1CCC2C(C)(C)[C@@H](O)CC[C@@]2(C)[C@@H]1COc1ccc2ccc(=O)oc2c1 (stereo not given in full)	.	.	.	11	.	.	.
COc1ccc(CCn2c(NN=C(C)C)nc3c2c(=O)[nH]c(=O)n3C)cc1	.	.	.	118*	.	.	51*	Diaph ctr 10uM=-1;Diaphorase 30uM=-7
Oc1ccc(/C=N/N=C(c2ccccc2)c2ccccc2)c(O)c1O	-7	75*	-28	75*	1	0.3	73*	Diaph ctr 10uM=51*;Diaphorase 30uM=35
CC1(OC(=O)C2CCCC2)C(=O)C=C2C=C(c3ccsc3)N(C(CO)CO)C=C2C1=O (stereo not given)	.	.	.	66*	.	.	7
Cc1ccc(C(C)C)cc1S(=O)(=O)NC1CC(C)(C)NC(C)(C)C1	.	.	.	8	.	.	.
Cc1cc(Cl)c(OCCOCCN2CCN(C)CC2)c(Br)c1	.	.	.	-4	.	.	.
COc1ccc(C(=O)N=C2SC3CS(=O)(=O)CC3N2c2ccc(N(C)C)cc2)cc1OC (stereo not given)	.	.	.	-9	.	.	.
CC(Nc1ccc(N2CCOCC2)cc1)C(=O)N1c2ccccc2CC1C (stereo not given)	.	.	.	69*	.	.	-9
CCCCOc1cc(NCc2ccccc2)c2ncn(C(C)C)c2c1	.	.	.	73*	.	.	31
CC1=NOC(=O)/C1=C\c1ccc(-c2ccc(Br)cc2C(=O)O)o1	-4	-2	0	5	-2	1	.
CCOc1ccc(C2OCCC(C)O2)cc1OC (stereo not given)	.	.	.	-10	.	.	.
COC(=O)c1c(NC(=O)Cc2cccs2)sc2c1CCC(C)C2 (stereo not given)	1	35	-26	37	0	0.7	.
CC1CN(c2ccccc2)NC1=O (stereo not given)	-8	-5	-4	106*	0	1.1	107*	Diaph ctr 10uM=13;Diaphorase 30uM=15
O=C(c1ccc(Cl)cc1)c1ccccc1C(=O)N1CCOCC1	-1	-6	17	63*	4	1.1	11
O=C(NCCC(=O)N1CCN(S(=O)(=O)c2ccc(Cl)cc2)CC1)Nc1ccccc1	.	.	.	3	.	.	.
COC(=O)c1c(NC(=O)Cc2ccccc2)sc2c1CC(C)(C)NC2(C)C	.	.	.	42	.	.	.
Oc1ccc(Br)cc1CNc1cccc2cccnc12	.	.	.	72*	.	.	15
SMILES	Lmaj promast	Diaph inh CS	G6PDH counter	PfGluPho inh	DTT redox prof	Diaphorase act	PfGluPho conf	others
Cc1ccccc1-c1nc(C(=O)NCC2CCCO2)cc2c1[nH]c1ccccc12 (stereo not given)	.	.	.	60*	.	.	5
Brc1cccc(Nc2nc(-c3cccnc3)cs2)c1	.	.	.	60*	.	.	-14
CCN(CC)c1ccc(S(=O)(=O)N2CCCCC2)cc1NC(=O)CN1C(=O)NC2(CCCC2)C1=O	.	.	.	0	.	.	.
Cn1c(CNC(=O)CNC(=O)c2ccc(C(C)(C)C)cc2)cc(=O)n(C)c1=O	.	.	.	6	.	.	.
COc1ccc(C)cc1S(=O)(=O)NC(C)c1cnn(-c2ccccn2)c1C (stereo not given)	.	.	.	11	.	.	.
NC(=O)c1ccc(N2CCN(c3ccc(O)cc3)CC2)c([N+](=O)[O-])c1	9	42	15	66*	-1	0.6	22
Cc1ccc(Cc2c(-c3ccc(Cl)cc3)nc3ccc(Br)cn23)cc1	.	.	.	67*	.	.	-13
CCCCCCNC(=O)O[C@H]1Cn2c(=O)n(CCCCCC)c(=O)n2[C@@H]2CN(S(=O)(=O)c3ccc(C)cc3)C[C@]12O	.	.	.	71*	.	.	-14
CCC(CO)[n+]1c(C)cc(/C=C2\Sc3ccccc3N2Cc2ccccc2)cc1C (stereo not given)	100*	16	-30	74*	0	0.8	54*	Diaph ctr 10uM=24;Diaphorase 30uM=31
S=C(NCc1ccccc1)NNc1nc2ccccc2[nH]1	34	22	-2	77*	-2	0.8	45
O=C(NCCNC(=O)c1cc(Cl)ccc1Cl)c1ccco1	.	.	.	14	.	.	.
O=S(=O)(NCc1csc(-c2ccccc2)n1)c1ccc(Cl)s1	-5	5	18	99*	0	1	48*	Diaph ctr 10uM=43;Diaphorase 30uM=41
O=C(CSc1ccc(Cl)cc1)N/N=C/c1ccc([N+](=O)[O-])o1	.	.	.	110*	.	.	82*	Diaph ctr 10uM=81*;Diaphorase 30uM=66*
Cc1ccc2cccc(Oc3ccc([N+](=O)[O-])cc3[N+](=O)[O-])c2n1	-1	23	-1	121*	0	0.8	91*	Diaph ctr 10uM=94*;Diaphorase 30uM=80*
CN1CCN(c2ccc(-c3ccnn3C(=O)Nc3cccc(C(F)(F)F)c3)cc2)CC1	3	-5	24	8	0	1	.
CN(C)CCNC(=O)c1csc(Nc2cccc3ccccc23)n1	.	.	.	10	.	.	.
NC(=O)N/N=C/c1ccc(-n2nncc2-c2ccc(Cl)cc2)cc1	.	.	.	77*	.	.	50*	Diaph ctr 10uM=48;Diaphorase 30uM=50
Brc1ccc(OCCCCN2CCCCC2)cc1	.	.	.	-6	.	.	.
COC(=O)C1CCN(C(=O)CCC2CCCCC2)CC1	-7	3	15	7	1	1	.
Cc1ccc(-c2c(C(=O)N/N=C/c3sccc3C)nnn2-c2nonc2N)cc1	.	.	.	88*	.	.	45
CCCCCCCCCCCCCCCC[N+](C)(C)CC	.	.	.	7	.	.	.
O=[N+]([O-])c1ccc(SCCc2ccncc2)cc1	.	.	.	68*!	.	.	13
CC(=O)c1ccc(COC(=O)c2cc3ccccc3oc2=O)cc1	.	.	.	14	.	.	.
CCN1N=C(C)C=C(c2ccccc2)n2c1nc1ccccc12	.	.	.	-8	.	.	.
Cc1ccc(NC(=O)COc2ccc(Br)cc2CO)cc1S(=O)(=O)N1CCOCC1	.	.	.	1	.	.	.

Screens as filed in PubChem BioAssay.
